Source: the RNAGym collection of RNA variant scans (doi:10.1002/anie.201605470)

B1: Osa-1-4 twister ribozyme (parent)
chain: CCGCCUAACACUGCCAAUGCCGGUCCCAAGCCCGGAUAAAAGUGGAGGGGGCGG

Variants of: B1
Experiment: self-cleavage, relative activity (ratio to wild type); higher = more cleavage; co-transcriptional
Method in brief: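 For each read, cleavage status was taken from whether upstream sequence was present. The reads came from an Oryza sativa twister ribozyme of 54 nucleotides, whose DNA template was synthesised with 97 % wild-type base and 1 % of each other base at the 48 positions downstream of the cleavage site. The template was transcribed in vitro at 37 °C for 2 h with co-transcriptional self-cleavage, and the RNA was reverse-transcribed using a template-switching oligonucleotide, PCR-amplified and deep-sequenced. Relative activity is the fraction cleaved normalised to wild type.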

First: CCGCCUAACACUGCCAAUGCCGGUCCCAAUCCCGGAUUAAAGUGGAGGGGGCGG [A38U G30U]
Second: CCGCCUAACACUGCCAAUGCCGGUCCCAAGCCCAGAUUAAAGUGGAGGGGGCGG [A38U G34A]
The self-cleavage of the first is lower: 0.04 for the first, 0.78 for the second.

Going from CCGCCUAACACUGCCAAUGCCGGUCCCAAGCCCCGAUUAAAGUGGAGGGGGCGG [A38U G34C] to CCGCCUAACACUGCCAAUGCCGGUCCCAAGCCCUGAUUAAAGUGGAGGGGGCGG [A38U G34U], the self-cleavage rises from 0.5 to 0.77.

Going from CCGCCUAACACUGCCAAUGCCGGUCCCAAGCCCGAAUUAAAGUGGAGGGGGCGG [A38U G35A] to CCGCCUAACACUGCCAAUGCCGGUCCCAAGCCCGCAUUAAAGUGGAGGGGGCGG [A38U G35C], the self-cleavage falls from 0.83 to 0.13.

Compared with CCGCCUAACACUGCCAAUGCCGGUCCCAAGCCCGUAUUAAAGUGGAGGGGGCGG [A38U G35U], CCGCCUAACACUGCCAAUGCCGGUCCCAAGCCCGGAUUAAAAUGGAGGGGGCGG [A38U G42A] is lower in self-cleavage: 0.89 for the first, 0.6 for the second.

First: CCGCCUAACACUGCCAAUGCCGGUCCCAAGCCCGGAUUAAACUGGAGGGGGCGG [A38U G42C]
Second: CCGCCUAACACUGCCAAUGCCGGUCCCAAGCCCGGAUUAAAUUGGAGGGGGCGG [A38U G42U]
The self-cleavage of the first is higher: 0.17 for the first, 0.08 for the second.

First: CCGCCUAACACUGCCAAUGCCGGUCCCAAGCCCGGAUUAAAGUAGAGGGGGCGG [A38U G44A]
Second: CCGCCUAACACUGCCAAUGCCGGUCCCAAGCCCGGAUUAAAGUCGAGGGGGCGG [A38U G44C]
The self-cleavage of the first is lower: 0.92 for the first, 0.96 for the second.

Compared with CCGCCUAACACUGCCAAUGCCGGUCCCAAGCCCGGAUUAAAGUUGAGGGGGCGG [A38U G44U], CCGCCUAACACUGCCAAUGCCGGUCCCAAGCCCGGAUUAAAGUGAAGGGGGCGG [A38U G45A] is lower in self-cleavage: 0.89 for the first, 0.23 for the second.

Compared with CCGCCUAACACUGCCAAUGCCGGUCCCAAGCCCGGAUUAAAGUGCAGGGGGCGG [A38U G45C], CCGCCUAACACUGCCAAUGCCGGUCCCAAGCCCGGAUUAAAGUGUAGGGGGCGG [A38U G45U] is higher in self-cleavage: 0.06 for the first, 0.09 for the second.

Compared with CCGCCUAACACUGCCAAUGCCGGUCCCAAGCCCGGAUUAAAGUGGAAGGGGCGG [A38U G47A], CCGCCUAACACUGCCAAUGCCGGUCCCAAGCCCGGAUUAAAGUGGACGGGGCGG [A38U G47C] is lower in self-cleavage: 0.18 for the first, 0.08 for the second.

Going from CCGCCUAACACUGCCAAUGCCGGUCCCAAGCCCGGAUUAAAGUGGAUGGGGCGG [A38U G47U] to CCGCCUAACACUGCCAAUGCCGGUCCCAAGCCCGGAUUAAAGUGGAGAGGGCGG [A38U G48A], the self-cleavage falls from 0.19 to 0.1.

CCGCCUAACACUGCCAAUGCCGGUCCCAAGCCCGGAUUAAAGUGGAGCGGGCGG [A38U G48C] and CCGCCUAACACUGCCAAUGCCGGUCCCAAGCCCGGAUUAAAGUGGAGUGGGCGG [A38U G48U] are the same in self-cleavage: 0.08 for the first, 0.08 for the second.

Compared with CCGCCUAACACUGCCAAUGCCGGUCCCAAGCCCGGAUUAAAGUGGAGGAGGCGG [A38U G49A], CCGCCUAACACUGCCAAUGCCGGUCCCAAGCCCGGAUUAAAGUGGAGGCGGCGG [A38U G49C] is lower in self-cleavage: 0.12 for the first, 0.05 for the second.

Going from CCGCCUAACACUGCCAAUGCCGGUCCCAAGCCCGGAUUAAAGUGGAGGUGGCGG [A38U G49U] to CCGCCUAACACUGCCAAUGCCGGUCCCAAGCCCGGAUUAAAGUGGAGGGAGCGG [A38U G50A], the self-cleavage rises from 0.09 to 0.64.

Compared with CCGCCUAACACUGCCAAUGCCGGUCCCAAGCCCGGAUUAAAGUGGAGGGCGCGG [A38U G50C], CCGCCUAACACUGCCAAUGCCGGUCCCAAGCCCGGAUUAAAGUGGAGGGUGCGG [A38U G50U] is higher in self-cleavage: 0.99 for the first, 1.01 for the second.

First: CCGCCUAACACUGCCAAUGCCGGUCCCAAGCCCGGAUUAAAGUGGAGGGGACGG [A38U G51A]
Second: CCGCCUAACACUGCCAAUGCCGGUCCCAAGCCCGGAUUAAAGUGGAGGGGCCGG [A38U G51C]
The self-cleavage of the first is higher: 0.63 for the first, 0.09 for the second.

First: CCGCCUAACACUGCCAAUGCCGGUCCCAAGCCCGGAUUAAAGUGGAGGGGUCGG [A38U G51U]
Second: CCGCCUAACACUGCCAAUGCCGGUCCCAAGCCCGGAUUAAAGUGGAGGGGGCAG [A38U G53A]
The self-cleavage of the first is lower: 0.32 for the first, 0.81 for the second.

First: CCGCCUAACACUGCCAAUGCCGGUCCCAAGCCCGGAUUAAAGUGGAGGGGGCCG [A38U G53C]
Second: CCGCCUAACACUGCCAAUGCCGGUCCCAAGCCCGGAUUAAAGUGGAGGGGGCUG [A38U G53U]
The self-cleavage of the first is lower: 0.09 for the first, 0.27 for the second.

First: CCGCCUAACACUGCCAAUGCCGGUCCCAAGCCCGGAUUAAAGUGGAGGGGGCGA [A38U G54A]
Second: CCGCCUAACACUGCCAAUGCCGGUCCCAAGCCCGGAUUAAAGUGGAGGGGGCGC [A38U G54C]
The self-cleavage of the first is higher: 0.93 for the first, 0.89 for the second.

Compared with CCGCCUAACACUGCCAAUGCCGGUCCCAAGCCCGGAUUAAAGUGGAGGGGGCGU [A38U G54U], CCGCCUAACACAGCCAAUGCCGGUCCCAAGCCCGGAUUAAAGUGGAGGGGGCGG [A38U U12A] is lower in self-cleavage: 0.95 for the first, 0.86 for the second.

First: CCGCCUAACACCGCCAAUGCCGGUCCCAAGCCCGGAUUAAAGUGGAGGGGGCGG [A38U U12C]
Second: CCGCCUAACACGGCCAAUGCCGGUCCCAAGCCCGGAUUAAAGUGGAGGGGGCGG [A38U U12G]
The self-cleavage of the first is higher: 0.4 for the first, 0.31 for the second.

Going from CCGCCUAACACUGCCAAAGCCGGUCCCAAGCCCGGAUUAAAGUGGAGGGGGCGG [A38U U18A] to CCGCCUAACACUGCCAACGCCGGUCCCAAGCCCGGAUUAAAGUGGAGGGGGCGG [A38U U18C], the self-cleavage rises from 0.92 to 0.93.

First: CCGCCUAACACUGCCAAGGCCGGUCCCAAGCCCGGAUUAAAGUGGAGGGGGCGG [A38U U18G]
Second: CCGCCUAACACUGCCAAUGCCGGACCCAAGCCCGGAUUAAAGUGGAGGGGGCGG [A38U U24A]
The self-cleavage of the first is higher: 0.85 for the first, 0.14 for the second.

First: CCGCCUAACACUGCCAAUGCCGGCCCCAAGCCCGGAUUAAAGUGGAGGGGGCGG [A38U U24C]
Second: CCGCCUAACACUGCCAAUGCCGGGCCCAAGCCCGGAUUAAAGUGGAGGGGGCGG [A38U U24G]
The self-cleavage of the first is higher: 0.25 for the first, 0.03 for the second.

Going from CCGCCUAACACUGCCAAUGCCGGUCCCAAGCCCGGAAUAAAGUGGAGGGGGCGG [A38U U37A] to CCGCCUAACACUGCCAAUGCCGGUCCCAAGCCCGGACUAAAGUGGAGGGGGCGG [A38U U37C], the self-cleavage rises from 1.03 to 1.04.

CCGCCUAACACUGCCAAUGCCGGUCCCAAGCCCGGAGUAAAGUGGAGGGGGCGG [A38U U37G] showed a self-cleavage of 1.03.
